Measured values reported in ChEMBL document CHEMBL1144035, “Synthesis, cytostatic and anti-HCV activity of 6-(N-substituted aminomethyl)-, 6-(O-substituted hydroxymethyl)- and 6-(S-substituted sulfanylmethyl)purine nucleosides” (Bioorg Med Chem, 2008).
Calls of active or inactive are those of the source. The calls are words filed in the database; no cut-off is given here.

What was measured:
HeLa = experiment: Cytostatic activity in human HeLa S3 cells assessed as inhibition of cell growth after 48 hrs by XTT assay; format: functional, cell-based
CCRF-CEM [1] = experiment: Cytostatic activity in human CCRF-CEM cells assessed as inhibition of cell growth after 72 hrs; format: functional, cell-based
In short: (§1)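 Cultures from ATCC lines: mouse leukaemia L1210 (CCL 219), human promyelocytic leukaemia HL60 (CCL 240) and human T-lymphoblastoid CCRF-CEM (CCL 119). Growth inhibition was estimated from the cell count in a haematological analyzer (haemocytometer).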

HL-60 [2] = experiment: Cytostatic activity in human HL60 cells assessed as inhibition of cell growth after 72 hrs; format: functional, cell-based; details: for IC50: HL-60, 72 h; in short: as §1
Hepatitis C virus = experiment: Antiviral activity against Hepatitis C virus 1b after 3 days; format: functional, organism-based, Hepacivirus hominis; details: genotype 1b, 72 h
[3] = Cytotoxicity against human Huh7 cells after 3 days by MTT method; format: functional; details: Huh-7, 72 h
In short: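 Cellular toxicity was read by MTT in Huh-7 cells carrying the con-1 HCV replicon, in duplicate (N = 2).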

L1210 = experiment: Cytostatic activity in mouse L1210 cells assessed as inhibition of cell growth after 72 hrs; format: functional, cell-based; details: for IC50: L1210, 72 h; in short: as §1
MT4 = experiment: Cytotoxicity against human MT4 cells after 4 days; format: functional; details: MT4, 96 h
In short: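 Cellular toxicity was measured in MT-4 cells, N = 2.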

HL-60 [4] = experiment: Cytostatic activity in human HL60 cells assessed as inhibition of cell growth after 72 hrs by XTT assay; format: functional, cell-based; details: HL-60, 72 h
CCRF-CEM [5] = experiment: Cytostatic activity in human CCRF-CEM cells assessed as inhibition of cell growth after 72 hrs by XTT assay; format: functional, cell-based
HL-60 [6] = experiment: Cell cycle arrest in human HL60 cells by depletion of cells at S phase after 72 hrs by flow cytometry; format: functional, cell-based
HL-60 [7] = experiment: Cell cycle arrest in human HL60 cells by accumulation at G1 phase after 72 hrs by flow cytometry; format: functional, cell-based

| IC50 (HL-60 [2]) | EC50 (Hepatitis C virus) | IC50 (L1210) | IC50 (CCRF-CEM [1]) | IC50 (HL-60 [4]) | IC50 (CCRF-CEM [5]) | SMILES | Activity (HeLa) | Activity (CCRF-CEM [1]) | CC50 [3] | CC50 (MT4) | Activity (HL-60 [2]) | Activity (L1210) | Activity (HL-60 [6]) | Activity (HL-60 [7]) |
| --- | --- | --- | --- | --- | --- | --- | --- | --- | --- | --- | --- | --- | --- | --- |
| 13 µM | 3 µM | 17 µM | – | – | – | CC(C)N(Cc1ncnc2c1ncn2[C@@H]1O[C@H](CO)[C@@H](O)[C@H]1O)C(C)C | inactive | inactive | 18 µM | – | – | – | – | – |
| – | 62 µM | – | – | – | – | OC[C@H]1O[C@@H](n2cnc3c(Cn4cccn4)ncnc32)[C@H](O)[C@@H]1O | inactive | inactive | > 250 µM | 48 µM | inactive | inactive | – | – |
| 5.7 µM | 7.6 µM | – | 3.4 µM | 9.1 µM | 1.96 µM | OC[C@H]1O[C@@H](n2cnc3c(Cn4ccc5ccccc54)ncnc32)[C@H](O)[C@@H]1O | inactive | – | > 250 µM | 45 µM | – | inactive | – | – |
| – | 44 µM | – | – | – | – | OC[C@H]1O[C@@H](n2cnc3c(CSc4ccccn4)ncnc32)[C@H](O)[C@@H]1O | inactive | inactive | > 100 µM | > 100 µM | inactive | inactive | – | – |
| – | 20 µM | – | – | – | – | OC[C@H]1O[C@@H](n2cnc3c(CS)ncnc32)C[C@@H]1O | inactive | inactive | 41 µM | – | inactive | inactive | – | – |
| 5.6 µM | 9 µM | 4.8 µM | 20.3 µM | 2.4 µM | – | CN(Cc1ccccc1)Cc1ncnc2c1ncn2[C@@H]1O[C@H](CO)[C@@H](O)[C@H]1O | inactive | – | 9 µM | – | – | – | – | – |
| 4 µM | 41 µM | 5.1 µM | – | – | – | CN(C)Cc1ncnc2c1ncn2[C@@H]1O[C@H](CO)[C@@H](O)[C@H]1O | inactive | inactive | > 100 µM | – | – | – | – | – |
| – | > 100 µM | – | – | – | – | OC[C@H]1O[C@@H](n2cnc3c(CSc4ccccc4)ncnc32)[C@H](O)[C@@H]1O | inactive | inactive | > 100 µM | – | inactive | inactive | – | – |
| 13.4 µM | 10 µM | > 30 µM | 15 µM | 5 µM | 3.2 µM | CSCc1ncnc2c1ncn2[C@@H]1O[C@H](CO)[C@@H](O)[C@H]1O | inactive | – | > 100 µM | 32 µM | – | – | – | – |
| 13 µM | 186 µM | – | – | – | – | OC[C@H]1O[C@@H](n2cnc3c(CN4CCOCC4)ncnc32)[C@H](O)[C@@H]1O | inactive | inactive | > 250 µM | – | – | inactive | – | – |
| – | > 100 µM | – | – | – | – | CC(=O)N(Cc1ncnc2c1ncn2[C@@H]1O[C@H](CO)[C@@H](O)[C@H]1O)C1CC1 | inactive | inactive | > 100 µM | – | inactive | inactive | – | – |
| 0.01 µM | – | – | 0.15 µM | – | – | OCc1ncnc2c1ncn2[C@@H]1O[C@H](CO)[C@@H](O)[C@H]1O | inactive | – | – | – | – | – | – | – |
| 3.5 µM | 39 µM | – | – | 1.2 µM | – | OC[C@H]1O[C@@H](n2cnc3c(CS)ncnc32)[C@H](O)[C@@H]1O | inactive | inactive | 54 µM | – | – | inactive | – | – |
| 14.7 µM | 15 µM | 14.3 µM | 6.7 µM | 4.37 µM | 3.72 µM | OCCN(CCO)Cc1ncnc2c1ncn2[C@@H]1O[C@H](CO)[C@@H](O)[C@H]1O | inactive | – | 10 µM | – | – | – | Active | Active |
| – | > 100 µM | – | – | – | – | O=c1ccn(Cc2ncnc3c2ncn3[C@@H]2O[C@H](CO)[C@@H](O)[C@H]2O)cc1 | inactive | inactive | > 100 µM | – | inactive | inactive | – | – |
| – | 20 µM | – | – | – | – | CC(=O)N(Cc1ncnc2c1ncn2[C@H]1C[C@H](O)[C@@H](CO)O1)C1CCCCC1 | inactive | inactive | > 100 µM | > 100 µM | inactive | inactive | – | – |

| IC50 (HL-60 [2]) | EC50 (Hepatitis C virus) | IC50 (L1210) | IC50 (CCRF-CEM [1]) | IC50 (HL-60 [4]) | IC50 (CCRF-CEM [5]) | SMILES | Activity (HeLa) | Activity (CCRF-CEM [1]) | CC50 [3] | CC50 (MT4) | Activity (HL-60 [2]) | Activity (L1210) | Activity (HL-60 [6]) | Activity (HL-60 [7]) |
| --- | --- | --- | --- | --- | --- | --- | --- | --- | --- | --- | --- | --- | --- | --- |
| – | 91 µM | – | – | – | – | O=c1ccccn1Cc1ncnc2c1ncn2[C@@H]1O[C@H](CO)[C@@H](O)[C@H]1O | inactive | inactive | > 100 µM | – | inactive | inactive | – | – |
| 6.6 µM | 65 µM | – | 18 µM | 11.4 µM | 10.3 µM | CC(=O)NNCc1ncnc2c1ncn2[C@@H]1O[C@H](CO)[C@@H](O)[C@H]1O | inactive | – | > 250 µM | – | – | inactive | – | – |
| 13 µM | 13 µM | – | 6 µM | 1.68 µM | 1.14 µM | COCc1ncnc2c1ncn2[C@@H]1O[C@H](CO)[C@@H](O)[C@H]1O | inactive | – | > 100 µM | – | – | inactive | Active | Active |
| – | > 100 µM | – | – | – | – | CC(=O)N(Cc1ncnc2c1ncn2[C@@H]1O[C@H](CO)[C@@H](O)[C@H]1O)C1CCCCC1 | inactive | inactive | > 100 µM | – | inactive | inactive | – | – |
| – | 14 µM | – | – | – | – | O=C1CCCN1Cc1ncnc2c1ncn2[C@@H]1O[C@H](CO)[C@@H](O)[C@H]1O | inactive | inactive | 45 µM | – | inactive | inactive | – | – |
| 12 µM | > 250 µM | – | 16.6 µM | 14.3 µM | 10.8 µM | OC[C@H]1O[C@@H](n2cnc3c(COc4ccccn4)ncnc32)[C@H](O)[C@@H]1O | inactive | – | > 250 µM | – | – | inactive | – | – |
| – | > 100 µM | – | – | – | – | OC[C@H]1O[C@@H](n2cnc3c(COc4ccccc4)ncnc32)[C@H](O)[C@@H]1O | inactive | – | > 100 µM | – | inactive | inactive | – | – |
| – | 87 µM | – | – | – | – | O=C(O)CNCc1ncnc2c1ncn2[C@@H]1O[C@H](CO)[C@@H](O)[C@H]1O | inactive | inactive | > 100 µM | – | inactive | inactive | – | – |
| – | > 100 µM | – | – | – | – | CC(=O)N(Cc1ccccc1)Cc1ncnc2c1ncn2[C@@H]1O[C@H](CO)[C@@H](O)[C@H]1O | inactive | inactive | > 100 µM | – | inactive | inactive | – | – |
| – | > 100 µM | – | – | – | – | O=C(O)CSCc1ncnc2c1ncn2[C@@H]1O[C@H](CO)[C@@H](O)[C@H]1O | inactive | inactive | > 100 µM | – | inactive | inactive | – | – |
| – | 46 µM | – | – | – | – | OCCSCc1ncnc2c1ncn2[C@@H]1O[C@H](CO)[C@@H](O)[C@H]1O | inactive | inactive | > 100 µM | > 100 µM | inactive | inactive | – | – |
| – | > 100 µM | – | – | – | – | OC[C@H]1O[C@@H](n2cnc3c(CSc4nc5ccccc5s4)ncnc32)[C@H](O)[C@@H]1O | inactive | inactive | > 100 µM | – | inactive | inactive | – | – |
| 6.9 µM | 42 µM | 12.2 µM | – | – | – | OC[C@H]1O[C@@H](n2cnc3c(CN4CCCCC4)ncnc32)[C@H](O)[C@@H]1O | inactive | inactive | 87 µM | – | – | – | – | – |
| 5.2 µM | 7 µM | 7.8 µM | 19.6 µM | 3.12 µM | – | OC[C@H]1O[C@@H](n2cnc3c(CN4CCSC4)ncnc32)[C@H](O)[C@@H]1O | inactive | – | 21 µM | – | – | – | – | – |
| – | > 100 µM | – | – | – | – | CC(=O)N(C)Cc1ncnc2c1ncn2[C@@H]1O[C@H](CO)[C@@H](O)[C@H]1O | inactive | inactive | > 100 µM | – | inactive | inactive | – | – |

| SMILES | IC50 (HL-60 [2]) | EC50 (Hepatitis C virus) | IC50 (L1210) | IC50 (CCRF-CEM [1]) | IC50 (HL-60 [4]) | IC50 (CCRF-CEM [5]) | Activity (HeLa) | Activity (CCRF-CEM [1]) | CC50 [3] | CC50 (MT4) | Activity (HL-60 [2]) | Activity (L1210) | Activity (HL-60 [6]) | Activity (HL-60 [7]) |
| --- | --- | --- | --- | --- | --- | --- | --- | --- | --- | --- | --- | --- | --- | --- |
| C[C@@]1(O)[C@H](O)[C@@H](CO)O[C@H]1n1cnc2c(N)ncnc21 | – | 0.23 µM | – | – | – | – | inactive | – | > 100 µM | – | – | – | – | – |
| O=c1[nH]c(=O)n([C@H]2C[C@H](O)[C@@H](CO)O2)cc1F [FLOXURIDINE] | – | – | 0.012 µM | – | – | – | inactive | – | – | – | – | – | – | – |
